Laboratory results reported in ChEMBL document CHEMBL1131417, “Characterization of novel N,N'-disubstituted piperazines as sigma receptor ligands” (J Med Chem, 1998).

Tests used:
Sigma 2 receptor [1] = test: Binding affinity was tested against sigma-2 receptor site in presence of dextrallorphan in rat liver membranes.; format: cell membranes, Membrane
In short: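 Rat liver membranes (160 μg protein) incubated with 5 nM [3H]DTG plus 1 μM dextrallorphan to mask σ-1 sites, in Tris-HCl pH 8.0, 120 min at 25 °C. Twelve competitor concentrations spanning 0.05–10 000 nM or 0.5–100 000 nM. IC50 from iterative curve fit, converted to apparent Ki by Cheng–Prusoff. Mean ± SEM of 2–3 experiments, each in duplicate.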

Sigma 2 receptor [2] = test: Binding affinity was tested against sigma-2 receptor in presence of dextrallorphan in rat liver membranes; NA =data not available; format: cell membranes, Membrane
In short: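 Rat liver membranes (160 μg protein) were incubated with 5 nM [3H]DTG plus 1 μM dextrallorphan to mask σ-1 sites, in Tris-HCl pH 8.0, for 120 min at 25 °C. Twelve competitor concentrations spanned 0.05–10 000 nM or 0.5–100 000 nM. IC50 from curve fitting was converted to Ki by Cheng-Prusoff. Values are the mean ± SEM of 2–3 experiments, each run in duplicate.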

| Ki (Sigma 2 receptor [1]) | Structure (SMILES) | Ki (Sigma 2 receptor [2]) |
| --- | --- | --- |
| 7.5 nM | COc1ccccc1CCN1CCN(CCCc2ccccc2)CC1 | – |
| 4.9 nM | O=[N+]([O-])c1ccccc1CCN1CCN(CCCc2ccccc2)CC1 | – |
| 39 nM | Clc1ccc(CCN2CCN(CCCc3ccccc3)CC2)cc1Cl | – |
| 3840 nM | NCCCC(=O)N1CCN(CCCc2ccccc2)CC1 | – |
| 99 nM | COc1ccc(CCN2CCN(CCc3ccc(OC)cc3)CC2)cc1 | – |
| 25 nM | O=[N+]([O-])c1ccc(CCN2CCN(CCCc3ccccc3)CC2)cc1 | – |
| 2000 nM | NCCCN1CCN(CCCc2ccccc2)CC1 | – |
| 14 nM | Nc1ccc(CCN2CCN(CCCc3ccccc3)CC2)cc1 | – |
| 18 nM | Nc1ccccc1CCN1CCN(CCCc2ccccc2)CC1 | – |
| – | COc1cccc(CCN2CCN(C(=O)Cc3cccc(OC)c3)CC2)c1 | Not Active |
| 4560 nM | CC(C)(C)OC(=O)NCCC(=O)N1CCN(CCCc2ccccc2)CC1 | – |
| 188 nM | NCCN1CCN(CCCc2ccccc2)CC1 | – |
| 303 nM | NCC(=O)N1CCN(CCCc2ccccc2)CC1 | – |
| 126 nM | CC(C)(C)OC(=O)NCCCC(=O)N1CCN(CCCc2ccccc2)CC1 | – |
| 37 nM | Nc1cccc(CCN2CCN(CCCc3ccccc3)CC2)c1 | – |
| 1780 nM | NCCC(=O)N1CCN(CCCc2ccccc2)CC1 | – |
| 29 nM | COc1ccc(CCN2CCN(CCCc3ccccc3)CC2)cc1 | – |
| 9.4 nM | O=[N+]([O-])c1cccc(CCN2CCN(CCCc3ccccc3)CC2)c1 | – |
| 999 nM | NCCCCN1CCN(CCCc2ccccc2)CC1 | – |
| 10 nM | COc1cccc(CCN2CCN(CCCc3ccccc3)CC2)c1 | – |

| Structure (SMILES) | Ki (Sigma 2 receptor [1]) | Ki (Sigma 2 receptor [2]) |
| --- | --- | --- |
| COc1cccc(CC(=O)N2CCN(CCCc3ccccc3)CC2)c1 | 206 nM | – |
| O=C(Cc1ccc([N+](=O)[O-])cc1)N1CCN(CCCc2ccccc2)CC1 | 167 nM | – |
| COc1ccccc1CCN1CCN(CCc2ccccc2OC)CC1 | 17 nM | – |
| COc1ccccc1CCN1CCN(C(=O)Cc2ccccc2OC)CC1 | > 10 nM | – |
| COc1ccc(CC(=O)N2CCN(CCCc3ccccc3)CC2)cc1 | 464 nM | – |
| O=C(Cc1ccc(Cl)c(Cl)c1)N1CCN(CCCc2ccccc2)CC1 | 78 nM | – |
| COc1ccc(CCN2CCN(C(=O)Cc3ccc(OC)cc3)CC2)cc1 | 744 nM | – |
| O=C(Cc1ccccc1[N+](=O)[O-])N1CCN(CCCc2ccccc2)CC1 | 76 nM | – |
| O=C(Cc1cccc([N+](=O)[O-])c1)N1CCN(CCCc2ccccc2)CC1 | 65 nM | – |
| COc1cccc(CCN2CCN(CCc3cccc(OC)c3)CC2)c1 | 29 nM | – |
| COc1ccccc1CC(=O)N1CCN(CCCc2ccccc2)CC1 | 294 nM | – |
